The text below walks through data of ChEMBL document CHEMBL5260822, “Structure-based design and synthesis of 2,4-diaminopyrimidines as EGFR L858R/T790M selective inhibitors for NSCLC” (Eur J Med Chem, 2017).

Broadly, the half-life is the time needed for the level to fall by half in the phase considered. Low readings indicate fast loss, high ones slow loss. As a reminder, the residual activity is what remains of the control signal, in per cent. A low value points to little activity left. Broadly, the IC50 is the concentration needed to halve the response being measured. In general, AUC refers to the area under the concentration-time curve, a measure of exposure. A high value points to more exposure. As usually defined, the Cmax is the maximum level reached in the sampled fluid or tissue.

The nature of series [1]: Half life in Sprague-Dawley rat at 10 mg/kg, po and measured after 24 hrs by LC-MS/MS analysis. It is filed as ADME, organism-based. As to conditions: in vivo. Put shortly:
(§1)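 Male Sprague–Dawley rats (190–220 g) dosed by oral gavage at 10 mg/kg in 5% DMSO / 95% HP-β-CD aqueous solution (20%); iv reference arm at 1 mg/kg. Blood sampled at 0.25, 0.5, 1, 2, 4, 6, 8 and 24 h, centrifuged (8000 × g, 6 min), and plasma quantified by LC–MS/MS.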

Series [2] concerns Epidermal growth factor receptor (Homo sapiens), P00533 [L858R,T790M]. The series can be described thus: Inhibition of EGFR phosphorylation in EGF-stimulated human NCI-H1975 cells harboring EGFR L858R/T790M double mutant at 0.1 to 100 nM and measured after 2 hrs by Western blot analysis. The format is cell-based. As to conditions: dose 0.1-100 nM. In a few lines:
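Cells treated with compound for 2 h, then stimulated with EGF for 15 min and lysed. Lysates cleared at 12,000 × g (10 min, 4 °C), protein measured by Bradford assay, and equal amounts run on 8% SDS-PAGE and blotted to nitrocellulose. Probed for p-EGFR (Y1068), EGFR, p-ERK (T202/Y204), ERK, with tubulin or GAPDH as loading controls.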
A general note: In western blotting, separated proteins are transferred to a membrane and probed.

For series [3], the target named is Tyrosine-protein kinase JAK2 (Homo sapiens) (UniProt O60674). The series can be described thus: Inhibition of JAK2 (unknown origin) at 1000 nM by DiscoverX KINOMEscan assay relative to control; values are per cent of control.
Sequence of Tyrosine-protein kinase JAK2 (Homo sapiens) (O60674 whole entry): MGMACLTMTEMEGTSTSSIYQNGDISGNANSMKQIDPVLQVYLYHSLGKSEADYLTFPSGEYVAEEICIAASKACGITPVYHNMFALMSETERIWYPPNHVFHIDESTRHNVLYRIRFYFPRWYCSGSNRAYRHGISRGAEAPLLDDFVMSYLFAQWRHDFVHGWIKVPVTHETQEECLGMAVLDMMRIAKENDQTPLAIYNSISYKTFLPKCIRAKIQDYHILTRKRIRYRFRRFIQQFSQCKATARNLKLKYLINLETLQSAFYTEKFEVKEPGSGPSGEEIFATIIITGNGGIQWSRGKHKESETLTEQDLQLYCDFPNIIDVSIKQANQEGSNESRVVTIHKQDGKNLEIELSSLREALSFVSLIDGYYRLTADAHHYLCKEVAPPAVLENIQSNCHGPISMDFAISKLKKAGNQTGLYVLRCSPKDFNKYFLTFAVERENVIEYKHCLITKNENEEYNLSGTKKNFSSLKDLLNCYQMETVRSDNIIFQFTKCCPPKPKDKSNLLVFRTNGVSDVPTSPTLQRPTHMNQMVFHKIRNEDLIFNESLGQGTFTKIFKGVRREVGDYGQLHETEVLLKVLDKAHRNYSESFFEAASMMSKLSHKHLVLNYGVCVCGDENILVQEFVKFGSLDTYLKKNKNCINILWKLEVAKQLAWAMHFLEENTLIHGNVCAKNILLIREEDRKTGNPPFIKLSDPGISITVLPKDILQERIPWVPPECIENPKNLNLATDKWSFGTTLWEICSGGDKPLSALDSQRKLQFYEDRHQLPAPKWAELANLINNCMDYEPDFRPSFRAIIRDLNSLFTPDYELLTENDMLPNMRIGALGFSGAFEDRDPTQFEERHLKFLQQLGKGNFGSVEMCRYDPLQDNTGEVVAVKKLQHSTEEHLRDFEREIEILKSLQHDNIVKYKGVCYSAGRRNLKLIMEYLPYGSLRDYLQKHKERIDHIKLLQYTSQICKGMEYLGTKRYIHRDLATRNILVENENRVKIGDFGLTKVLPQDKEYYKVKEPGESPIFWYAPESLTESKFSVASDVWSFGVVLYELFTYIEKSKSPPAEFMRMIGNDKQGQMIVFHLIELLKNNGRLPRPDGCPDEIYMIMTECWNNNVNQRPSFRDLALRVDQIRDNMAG
For series [4], the system named is NCI-H1975. The series can be described thus: Antitumor activity against human NCI-H1975 cells harboring EGFR L858R/T790M mutant xenografted in BALB/c nude mouse assessed as tumor growth inhibition at 15 mg/kg, po for 18 days. It is filed as functional. The note with it: NCI-H1975, 432 h, time 18 day, read-out: TGI. In a few lines:
(§2)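 H1975 cells (1 × 10^6 in 0.1 mL PBS) injected subcutaneously into the right flank of female nude mice. At mean tumor volume of about 100 mm3 (roughly 18 days), mice randomized, n = 6 per group, and dosed once daily for 18 days against a vehicle group. Tumor volume (0.5 × L × W²) measured every 2–3 days; tumors weighed at sacrifice. Data given as mean ± SEM.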

A short description of series [5]: Toxicity in BALB/c nude mouse xenografted with human NCI-H1975 cells harboring EGFR L858R/T790M mutant assessed as morphological changes in kidney at 15 to 30 mg/kg, po for 18 days by hematoxylin and eosin staining based microscopic analysis. The format is organism-based. The note with it: in vivo, 432 h, dose 15-30 mg/kg, time 18 day. In a few lines:
(§3)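 H1975 subcutaneous xenografts were grown in female BALB/cA nu/nu mice (n = 6 per group), dosed at 15 or 30 mg/kg/day for 18 days or with vehicle. At the end the mice were sacrificed. Heart, kidney and liver were harvested, processed and stained with hematoxylin and eosin for routine histological examination.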
(Xenograft models place foreign cells or tissue in a host animal.)

Series [6] is described as follows: Toxicity in BALB/c nude mouse xenografted with human NCI-H1975 cells harboring EGFR L858R/T790M mutant assessed as morphological changes in liver at 15 to 30 mg/kg, po for 18 days by hematoxylin and eosin staining based microscopic analysis. As to conditions: in vivo, 432 h, dose 15-30 mg/kg, time 18 day. It is filed as organism-based. Put shortly: as §3
Series [7] deals with NCI-H1975. The series can be described thus: Antitumor activity against human NCI-H1975 cells harboring EGFR L858R/T790M mutant xenografted in BALB/c nude mouse assessed as tumor growth inhibition at 30 mg/kg, po for 18 days. The format is functional. The note with it: NCI-H1975, 432 h, time 18 day, read-out: TGI. Put shortly:
as §2

Series [8] has as its system NCI-H1975. Description: Antiproliferative activity against human NCI-H1975 cells harboring EGFR L858R/T790M double mutant assessed as inhibition of cell proliferation incubated for 72 hrs by sulforhodamine B colorimetric assay. The format is functional, cell-based. The note with it: NCI-H1975, 72 h.
A short description of series [9]: AUC (0 to infinity) in Sprague-Dawley rat at 10 mg/kg, po and measured after 24 hrs by LC-MS/MS analysis. The format is ADME, organism-based. Details: dose 10 mg/kg, time 24 hrs, route po. The note with it: in vivo. Put shortly:
as §1

The nature of series [10]: Cmax in Sprague-Dawley rat at 1 mg/kg, iv and measured after 24 hrs by LC-MS/MS analysis. The format is ADME, organism-based. Also on record: dose 1 mg/kg, time 24 hrs, route iv. As to conditions: in vivo.
Series [11] has as its target T1, Tyrosine-protein kinase JAK3 (Homo sapiens) (UniProt P52333).
T1 sequence (whole entry): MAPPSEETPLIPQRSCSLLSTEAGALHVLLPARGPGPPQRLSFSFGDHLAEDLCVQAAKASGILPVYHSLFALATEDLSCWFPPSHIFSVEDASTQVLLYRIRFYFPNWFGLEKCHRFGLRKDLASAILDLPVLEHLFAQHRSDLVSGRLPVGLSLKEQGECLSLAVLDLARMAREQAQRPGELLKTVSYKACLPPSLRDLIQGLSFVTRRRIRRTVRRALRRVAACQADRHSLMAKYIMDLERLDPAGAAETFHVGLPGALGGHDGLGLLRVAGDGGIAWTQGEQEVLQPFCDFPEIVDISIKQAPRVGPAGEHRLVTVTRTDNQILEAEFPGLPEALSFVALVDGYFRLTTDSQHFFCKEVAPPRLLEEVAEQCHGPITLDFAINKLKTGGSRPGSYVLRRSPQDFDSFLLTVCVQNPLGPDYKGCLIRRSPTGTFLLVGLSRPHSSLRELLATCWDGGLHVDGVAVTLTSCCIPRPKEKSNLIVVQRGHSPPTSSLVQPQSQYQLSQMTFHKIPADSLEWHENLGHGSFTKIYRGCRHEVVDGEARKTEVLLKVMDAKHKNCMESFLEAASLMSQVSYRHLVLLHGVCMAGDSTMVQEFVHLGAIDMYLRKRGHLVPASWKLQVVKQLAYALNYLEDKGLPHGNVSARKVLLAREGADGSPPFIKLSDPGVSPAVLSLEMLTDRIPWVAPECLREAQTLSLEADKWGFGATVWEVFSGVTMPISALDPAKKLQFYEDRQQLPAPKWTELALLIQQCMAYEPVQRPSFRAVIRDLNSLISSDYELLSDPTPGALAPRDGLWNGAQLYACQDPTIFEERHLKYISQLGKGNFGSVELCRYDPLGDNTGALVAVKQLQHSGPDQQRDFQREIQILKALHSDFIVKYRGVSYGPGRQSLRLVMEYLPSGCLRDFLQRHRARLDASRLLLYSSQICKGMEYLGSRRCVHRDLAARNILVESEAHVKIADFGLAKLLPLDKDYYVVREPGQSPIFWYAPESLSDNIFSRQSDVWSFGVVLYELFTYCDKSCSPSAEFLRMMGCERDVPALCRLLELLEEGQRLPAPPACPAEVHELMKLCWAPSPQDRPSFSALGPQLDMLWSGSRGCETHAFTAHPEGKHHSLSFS
Description: Inhibition of JAK3 (unknown origin) at 1000 nM by DiscoverX KINOMEscan assay relative to control; values are per cent of control.

Sequence of Epidermal growth factor receptor (Homo sapiens), P00533 [L858R,T790M] (P00533 whole entry T790M/L858R, looked up): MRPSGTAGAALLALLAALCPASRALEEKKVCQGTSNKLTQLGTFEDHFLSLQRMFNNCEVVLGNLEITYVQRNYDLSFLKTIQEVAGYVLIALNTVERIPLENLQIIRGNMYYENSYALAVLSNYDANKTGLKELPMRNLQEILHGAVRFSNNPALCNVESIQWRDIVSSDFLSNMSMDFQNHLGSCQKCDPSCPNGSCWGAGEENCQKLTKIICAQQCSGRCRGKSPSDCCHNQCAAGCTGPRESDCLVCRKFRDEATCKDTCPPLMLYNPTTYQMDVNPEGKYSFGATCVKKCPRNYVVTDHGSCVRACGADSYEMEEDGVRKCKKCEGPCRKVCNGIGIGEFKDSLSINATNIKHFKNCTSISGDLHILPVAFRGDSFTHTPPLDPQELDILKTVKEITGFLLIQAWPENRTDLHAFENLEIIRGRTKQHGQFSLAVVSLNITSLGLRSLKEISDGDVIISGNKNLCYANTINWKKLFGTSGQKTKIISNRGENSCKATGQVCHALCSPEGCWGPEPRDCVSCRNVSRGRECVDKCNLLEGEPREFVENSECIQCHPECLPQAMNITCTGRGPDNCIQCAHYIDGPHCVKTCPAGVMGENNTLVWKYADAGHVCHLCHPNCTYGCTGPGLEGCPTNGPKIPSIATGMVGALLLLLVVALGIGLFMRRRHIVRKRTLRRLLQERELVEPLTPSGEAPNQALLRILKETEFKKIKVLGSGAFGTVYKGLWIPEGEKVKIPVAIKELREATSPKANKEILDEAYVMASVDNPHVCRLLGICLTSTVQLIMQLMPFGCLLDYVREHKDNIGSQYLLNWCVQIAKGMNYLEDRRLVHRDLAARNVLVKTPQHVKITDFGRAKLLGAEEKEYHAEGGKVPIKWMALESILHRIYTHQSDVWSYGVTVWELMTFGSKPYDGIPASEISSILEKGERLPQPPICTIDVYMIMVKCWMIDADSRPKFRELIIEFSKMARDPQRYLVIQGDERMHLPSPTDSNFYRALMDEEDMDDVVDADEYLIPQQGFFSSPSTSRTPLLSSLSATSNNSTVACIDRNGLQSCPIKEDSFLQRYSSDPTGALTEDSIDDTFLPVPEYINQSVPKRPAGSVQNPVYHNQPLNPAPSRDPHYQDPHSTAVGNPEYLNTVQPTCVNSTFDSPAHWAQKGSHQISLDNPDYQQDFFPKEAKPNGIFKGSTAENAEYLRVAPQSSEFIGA

Regarding `C=CC(=O)Nc1cc(Nc2ncc(Br)c(Nc3ccc4ccn(C)c4c3)n2)c(OC)cc1N1CCN(C)CC1`, the half-life in [1] was 3.25 h. Besides, the inhibition result in series [2] was “Dose-Dependent Effect”. Besides, the residual activity in series [3] was less than 10%; in series [11], less than 1%. For the same molecule, in series [4], the inhibition in vivo at 15 mg/kg was found to be 62%. In addition, the Activity result in series [5] and in [6] was “Non-Toxic” throughout. Besides, the inhibition in vivo at 30 mg/kg in [7] came out at 86%. In addition, in series [8], the IC50 worked out at 184 nM. For the same molecule, the AUC in series [9] was 52.3 ng·h/mL. In series [10], this molecule showed a Cmax of 235 ng/mL.
